Assay results reported in ChEMBL document CHEMBL1133693, “Peptide and peptide mimetic inhibitors of antigen presentation by HLA-DR class II MHC molecules. Design, structure-activity relationships, and X-ray crystal structures” (J Med Chem, 2000).
Starred links: 1 amine or outer side, 2 acyl side, 3 side chain; linkers in the order of their positions; H or OH if unused. Non-standard residues stand in square brackets, D forms with d. Residues, ends and D or L forms follow the SMILES beside them. ξ: configuration not given here. *: point of attachment. Haic = O=C1[C@@H](N[*:1])CCc2cccc3c2N1[C@H](C(=O)[*:2])C3; X1 = O=C([C@@H]1C(c2ccccc2)CCN1[*:1])[*:2]; NMePhg = CN[C@H](C(=O)O)c1ccccc1; Tic = O=C(O)[C@@H]1Cc2ccccc2CN1; Cha = N[C@@H](CC1CCCCC1)C(=O)O; NMeL = CN[C@@H](CC(C)C)C(=O)O; ξTle = CC(C)(C)C(N)C(=O)O; NHCH(CH2OH)2 = OCC(CO)N*; NMeA = CN[C@@H](C)C(=O)O; ξNMeA = CNC(C)C(=O)O

Assays:
Cathepsin B (Bos taurus) = Cathepsin B (Bos taurus) (UniProt P07688); test: Percent of original compound remaining with cathepsin B after incubation for 4 hrs was determined by HPLC
T-cell [1] = test: T-cell inhibitory potency relative to the IC50 of a(Cha)AAAKTAAAAa-NH2 iMHC class II DRB1*0101; assay type: functional, Homo sapiens
[2] = Mean relative potency is the ratio of potencies of 'Ac-(Cha)RAMASL-NH2' and compound to inhibit MHC class II DRB1*0401
Summary of the method: (§1)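 Scintillation proximity competition assay. Test compounds competed against the radioligand, and bound counts were read by scintillation. Ac-(Cha)RAMASL-NH2 was run as standard competitor in every run. Potency is the ratio of standard IC50 to compound IC50.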

[3] = Mean relative potency is the ratio of potencies of 'Ac-(Cha)RAMASL-NH2' and compound to inhibit MHC class II DRB1*0101
Summary of the method: as §1

T-cell [4] = test: T-cell inhibitory potency relative to the IC50 of a(Cha)AAAKTAAAAa-NH2 in MHC class II DRB1*0401; assay type: functional, Homo sapiens
[5] = Mean relative potency is the ratio of potencies of 'Ac-(Cha)RAMASL-NH2' and compound, to inhibit MHC class II DRB1*0404
Summary of the method: as §1

[6] = Mean relative potency is the ratio of potencies of 'Ac-(Cha)RAMASL-NH2' and compound, to inhibit MHC class II DRB1*0101
Summary of the method: as §1

[7] = Mean relative potency is the ratio of potencies of 'Ac-(Cha)RAMASL-NH2' and compound, to inhibit MHC class II DRB1*0401
Summary of the method: as §1

SMILES	% remaining (Cathepsin B (Bos taurus)) [%]	T-cell inhibition (T-cell [1])	Mean relative potency [2]	Mean relative potency [3]	T-cell inhibition (T-cell [4])	Mean relative potency [5]	Mean relative potency [6]	Mean relative potency [7]
CC(=O)N[C@@H](CC1CCCCC1)C(=O)N[C@@H](CCCN=C(N)N)C(=O)N(C)[C@@H](C)C(=O)N[C@H]1CCc2cccc3c2N(C1=O)[C@H](C(=O)N[C@@H](CO)C(=O)N(C)[C@@H](CC(C)C)C(N)=O)C3 (Ac-[Cha]R[NMeA][Haic]S[NMeL]-NH2)	106	<0.04	0.18	0.03	2.32			
CC(=O)N[C@@H](CC1CCCCC1)C(=O)N[C@@H](CCCN=C(N)N)C(=O)N(C)[C@H](C(=O)N[C@H]1CCc2cccc3c2N(C1=O)[C@H](C(=O)N[C@@H](CO)C(=O)N(C)C(C)C(N)=O)C3)c1ccccc1 (stereo partly drawn) (Ac-[Cha]R[NMePhg][Haic]S[ξNMeA]-NH2)	141	<0.2	0.37	0.01	4.6			
CSCC[C@H](NC(=O)[C@H](C)NC(=O)[C@H](CCCN=C(N)N)NC(=O)[C@H](CC1CCCCC1)NC(C)=O)C(=O)N[C@H](C)C(=O)N[C@@H](CO)C(N)=O						0.32	0.34	1.14
CSCC[C@@H](NC(=O)[C@@H](c1ccccc1)N(C)C(=O)[C@H](CCCN=C(N)N)NC(=O)[C@H](CC1CCCCC1)NC(C)=O)C(=O)N(C)[C@@H](C)C(=O)N[C@@H](CO)C(=O)N[C@H](C(N)=O)C(C)(C)C	43		1.27	1.64				
CSCC[C@H](NC(=O)[C@H](C)NC(=O)[C@H](CCCN=C(N)N)NC(=O)[C@H](CC1CCCCC1)NC(C)=O)C(N)=O (Ac-[Cha]RAM-NH2)						0.005	0.05	0.01
CSCC[C@@H](NC(=O)[C@H]1Cc2ccccc2CN1C(=O)[C@H](CCCN=C(N)N)NC(=O)[C@H](CC1CCCCC1)NC(C)=O)C(=O)N1CCC(c2ccccc2)[C@@H]1C(=O)N[C@@H](CO)C(=O)N(C)[C@@H](C)C(N)=O (stereo partly drawn)	98	6.9	0.63	0.84	4.6			
CC(=O)N[C@@H](CC1CCCCC1)C(=O)N[C@@H](CCCN=C(N)N)C(=O)N(C)[C@H](C(=O)N[C@H]1CCc2cccc3c2N(C1=O)[C@H](C(=O)N[C@@H](CO)C(=O)N(C)[C@@H](CC(C)C)C(N)=O)C3)c1ccccc1 (Ac-[Cha]R[NMePhg][Haic]S[NMeL]-NH2)	95	0.1	0.11	0.01	1			
CC(=O)N[C@@H](CC1CCCCC1)C(=O)N[C@@H](CCCN=C(N)N)C(=O)N[C@@H](C)C(N)=O						0	0	0
CSCC[C@H](NC(=O)[C@H](C)N(C)C(=O)[C@H](CCCN=C(N)N)NC(=O)[C@H](CC1CCCCC1)NC(C)=O)C(=O)N1CCC(c2ccccc2)[C@H]1C(=O)N[C@@H](CO)C(=O)N(C)[C@@H](C)C(N)=O (stereo partly drawn) (Ac-[Cha]R[NMeA]M[X1]S[NMeA]-NH2)		3.7			1.2			
CSCC[C@H](NC(=O)[C@@H]1Cc2ccccc2CN1C(=O)[C@H](CCCN=C(N)N)NC(=O)[C@H](CC1CCCCC1)NC(C)=O)C(=O)N(C)[C@@H](C)C(=O)N[C@@H](CO)C(=O)N(C)[C@@H](C)C(N)=O		0.86			1.5			
CSCC[C@H](NC(=O)[C@H](C)NC(=O)[C@H](CCCN=C(N)N)NC(=O)[C@H](CC1CCCCC1)NC(C)=O)C(=O)N[C@H](C)C(=O)N[C@@H](CO)C(=O)N(C)[C@@H](CC(C)C)C(N)=O	0						0.85	0.77
CSCC[C@H](NC(=O)[C@@H](NC(=O)[C@H](CCCN=C(N)N)NC(=O)[C@H](CC1CCCCC1)NC(C)=O)C(C)(C)C)C(=O)N(C)[C@@H](C)C(=O)N[C@@H](CO)C(=O)N[C@H](C(N)=O)C(C)(C)C		2.9			1.5			
CSCC[C@@H](NC(=O)[C@@H](c1ccccc1)N(C)C(=O)[C@H](CCCN=C(N)N)NC(=O)[C@H](CC1CCCCC1)NC(C)=O)C(=O)N[C@@H](C)C(=O)N[C@@H](CO)C(=O)N[C@H](C(N)=O)C(C)(C)C	93		2.02	1.15				
CSCC[C@H](NC(=O)[C@H](c1ccccc1)N(C)C(=O)[C@H](CCCN=C(N)N)NC(=O)[C@H](CC1CCCCC1)NC(C)=O)C(=O)N[C@@H](C)C(=O)N[C@@H](CO)C(=O)N[C@H](C(N)=O)C(C)(C)C		5.37			3.2			
CSCC[C@H](NC(=O)[C@H](c1ccccc1)N(C)C(=O)[C@H](CCCN=C(N)N)NC(=O)[C@H](CC1CCCCC1)NC(C)=O)C(=O)N(C)[C@@H](C)C(=O)N[C@@H](CO)C(=O)N[C@H](C(N)=O)C(C)(C)C		7.8			2.5			
CC(=O)N[C@@H](CC1CCCCC1)C(=O)N[C@@H](CCCN=C(N)N)C(=O)N(C)[C@H](C(=O)N[C@H]1CCc2cccc3c2N(C1=O)[C@H](C(=O)N[C@@H](CO)C(=O)NC(C(N)=O)C(C)(C)C)C3)c1ccccc1 (stereo partly drawn) (Ac-[Cha]R[NMePhg][Haic]S[ξTle]-NH2)	126	2.3	0.23	0.06	3			
CSCC[C@@H](NC(=O)[C@H](NC(=O)[C@H](CCCN=C(N)N)NC(=O)[C@H](CC1CCCCC1)NC(C)=O)C(C)(C)C)C(=O)N(C)[C@@H](C)C(=O)N[C@@H](CO)C(=O)N[C@H](C(N)=O)C(C)(C)C	97		0.38	0.29				
CC(=O)N[C@@H](CC1CCCCC1)C(=O)N[C@@H](CCCN=C(N)N)C(=O)N1Cc2ccccc2C[C@H]1C(=O)N[C@H]1CCc2cccc3c2N(C1=O)[C@H](C(=O)N[C@@H](CO)C(=O)N(C)[C@@H](C)C(N)=O)C3 (Ac-[Cha]R[Tic][Haic]S[NMeA]-NH2)	109	0.2	0.27	0.12	0.7			
CSCCC(NC(=O)[C@H]1Cc2ccccc2CN1C(=O)[C@H](CCCN=C(N)N)NC(=O)[C@H](CC1CCCCC1)NC(C)=O)C(=O)N(C)[C@@H](C)C(=O)N[C@@H](CO)C(=O)N(C)[C@@H](C)C(N)=O (stereo partly drawn)	99		1.05	0.89				
CSCC[C@H](NC(=O)[C@H](C)NC(=O)[C@H](CCCN=C(N)N)NC(=O)[C@H](CC1CCCCC1)NC(C)=O)C(=O)N[C@H](C)C(N)=O						0.03	0.25	0.07
CSCC[C@H](NC(=O)[C@H](CCSC)NC(=O)[C@H](CCCN=C(N)N)NC(=O)[C@H](CC1CCCCC1)NC(C)=O)C(=O)N[C@@H](C)C(=O)NC(CO)CO (Ac-[Cha]RMMA-{NHCH(CH2OH)2})							0.68	1.55
CSCC[C@H](NC(=O)[C@H](C)NC(=O)[C@H](CCCN=C(N)N)NC(=O)[C@H](CC1CCCCC1)NC(C)=O)C(=O)N1CCCC[C@@H]1C(=O)N[C@@H](CO)C(=O)N[C@@H](CC(C)C)C(N)=O							0.55	1.08
CSCC[C@H](NC(=O)[C@H](C)NC(=O)[C@H](CCCN=C(N)N)NC(=O)[C@@H](CC1CC2CCC1C2)NC(C)=O)C(=O)N[C@@H](C)C(=O)N[C@@H](CO)C(=O)N[C@@H](CC(C)C)C(N)=O (stereo partly drawn)							1.31	1.53
